# Data from ChEMBL document CHEMBL1139728, “Design, synthesis, and characterization of new embelin derivatives as potent inhibitors of X-linked inhibitor of apoptosis protein” (Bioorg Med Chem Lett, 2006).
# How the values were obtained:
# [1] = test system: MDA-MB-231; experiment: Growth inhibition in human MDA-MB-231 cell line; assay type: functional, cell-based
# In short: (§1)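 Human cancer cells (MDA-MB-231 (2LMP) breast line; PC-3 prostate line) exposed to compound for 4 days across a concentration series spanning 0.01–100 μM. Growth read by WST assay; IC50 taken from the dose-response curve.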
# [2] = test system: PC-3; experiment: Growth inhibition in human PC3 cell line; assay type: functional, cell-based; in short: as §1
# [3] = molecular target: E3 ubiquitin-protein ligase XIAP (Homo sapiens, UniProt P98170); experiment: Binding affinity to recombinant XIAP BIR3 by FP assay
# Chain of E3 ubiquitin-protein ligase XIAP (P98170 whole entry, the tested form may be a part): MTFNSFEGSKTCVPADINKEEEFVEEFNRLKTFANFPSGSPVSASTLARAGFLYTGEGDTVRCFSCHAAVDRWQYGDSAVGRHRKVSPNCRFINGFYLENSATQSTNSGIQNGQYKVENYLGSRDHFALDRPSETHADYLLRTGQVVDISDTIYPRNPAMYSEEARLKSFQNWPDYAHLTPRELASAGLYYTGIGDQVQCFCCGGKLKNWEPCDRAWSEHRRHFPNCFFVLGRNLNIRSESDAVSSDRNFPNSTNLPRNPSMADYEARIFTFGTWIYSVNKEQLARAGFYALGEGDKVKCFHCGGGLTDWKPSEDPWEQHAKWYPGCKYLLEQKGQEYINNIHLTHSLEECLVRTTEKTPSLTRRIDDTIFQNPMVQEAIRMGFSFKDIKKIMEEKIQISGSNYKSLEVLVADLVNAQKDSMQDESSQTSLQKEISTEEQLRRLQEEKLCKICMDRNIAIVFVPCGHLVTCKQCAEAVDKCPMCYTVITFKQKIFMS
# In short: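 Competitive fluorescence-polarization assay on the XIAP BIR3 domain; binding expressed as Ki.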
SMILES,IC50 [1] [µM],IC50 [2] [µM],Ki [3] [µM]
Cc1cccc(CCc2cccc(CCC3=C(O)C(=O)C=C(O)C3=O)c2)c1,5,5.5,–
O=C1C=C(O)C(=O)C(CCCCc2ccccc2)=C1O,–,–,1.3
O=C1C=C(O)C(=O)C(CCc2ccccc2)=C1O,–,–,0.71
CCC1=C(O)C(=O)C=C(O)C1=O,–,–,10.4

# The remaining compounds from weak to strong by Ki [3], led by results:
IC50 [1] [µM],IC50 [2] [µM],Ki [3] [µM],SMILES
–,–,0.48,CCCCc1cccc(CCC2=C(O)C(=O)C=C(O)C2=O)c1
–,–,0.4,CCCCCCCCCCCC1=C(O)C(=O)C=C(O)C1=O [EMBELIN]
